According to ChEMBL document CHEMBL2203146, “Search for anticonvulsant and analgesic active derivatives of dihydrofuran-2(3H)-one” (Bioorg Med Chem, 2012):
Activity calls are given as the source filed them.

What was measured:
Rattus norvegicus [1] = test: Neurotoxicity in Sprague-Dawley rat assessed as minimal motor impairment at 30 mg/kg, po after 4 hrs by rotorod test; format: toxicity, organism-based; parameters: dose 30 mg/kg, route oral; details: in vivo
Rattus norvegicus [2] = test: Neurotoxicity in Sprague-Dawley rat assessed as […] at 30 mg/kg, po after 2 hrs […]; format: toxicity, organism-based; parameters: dose 30 mg/kg, route oral; details: in vivo
Rattus norvegicus [3] = test: Neurotoxicity in Sprague-Dawley rat assessed as […] at 30 mg/kg, po after 1 hr […]; format: toxicity, organism-based; parameters: dose 30 mg/kg, route oral; details: in vivo
Rattus norvegicus [4] = test: Neurotoxicity in Sprague-Dawley rat assessed as minimal motor impairment at 30 mg/kg, po after 0.5 hr by rotorod test; format: toxicity, organism-based; parameters: dose 30 mg/kg, route oral; details: in vivo
Rattus norvegicus [5] = test: Neurotoxicity in Sprague-Dawley rat assessed as […] at 30 mg/kg, po after 0.25 hr […]; format: toxicity, organism-based; parameters: dose 30 mg/kg, route oral; details: in vivo
Rattus norvegicus [6] = test: Anticonvulsant activity in Sprague-Dawley rat assessed as protection against maximal electroshock-induced seizures at 30 mg/kg, po after 4 hrs; format: functional, organism-based; parameters: dose 30 mg/kg
In short: (§1)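 Male Sprague-Dawley rats (100–150 g), compound given orally at 30 mg/kg, dissolved in saline or suspended in 0.5% methylcellulose. Maximal electroshock seizures elicited with 60-cycle alternating current. Result recorded as number protected/number tested at each time point.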

Rattus norvegicus [7] = test: Anticonvulsant activity in Sprague-Dawley rat assessed as protection against maximal electroshock-induced seizures at 30 mg/kg, po after 2 hrs; format: functional, organism-based; parameters: dose 30 mg/kg; in short: as §1
Rattus norvegicus [8] = test: Anticonvulsant activity in Sprague-Dawley rat assessed as protection against maximal electroshock-induced seizures at 30 mg/kg, po after 1 hr; format: functional, organism-based; parameters: dose 30 mg/kg; in short: as §1
Rattus norvegicus [9] = test: Anticonvulsant activity in Sprague-Dawley rat assessed as protection against maximal electroshock-induced seizures at 30 mg/kg, po after 0.5 hr; format: functional, organism-based; parameters: dose 30 mg/kg; in short: as §1
Rattus norvegicus [10] = test: Anticonvulsant activity in Sprague-Dawley rat assessed as protection against maximal electroshock-induced seizures at 30 mg/kg, po after 0.25 hr; format: functional, organism-based; parameters: dose 30 mg/kg; in short: as §1
Mus musculus [11] = test: Anticonvulsant activity in albino CF1 mouse assessed as protection against subcutaneous metrazol-induced seizures at 30 to 300 mg/kg, ip after 0.5 to 4 hrs; format: functional, organism-based
In short: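 CF No. 1 male mice dosed ip at 30, 100 or 300 mg/kg (saline or 0.5% methylcellulose), then given pentetrazole 85 mg/kg sc as 0.5% solution in posterior midline. Watched 30 min. Protection means no threshold seizure (single clonic spasm episode of at least 5 s). Expressed as protected/tested.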

Mus musculus [12] = test: Neurotoxicity in albino CF1 mouse assessed as minimal motor impairment at 300 mg/kg, ip after 4 hrs by rotorod test; format: toxicity, organism-based; parameters: dose 300 mg/kg, route intraperitoneal; details: in vivo
In short: (§2)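 Rotarod in male CF No. 1 mice after ip dosing (30, 100, 300 mg/kg; saline or 0.5% methylcellulose) at 15–240 min. Knurled plastic rod, 1-inch diameter, 6 rpm. Toxicity means failing to stay on for 1 min on three successive attempts. Recorded as toxic/tested.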

Mus musculus [13] = test: Neurotoxicity in albino CF1 mouse assessed as minimal motor impairment at 300 mg/kg, ip after 0.5 hr by rotorod test; format: toxicity, organism-based; parameters: dose 300 mg/kg, route intraperitoneal; details: in vivo; in short: as §2
Mus musculus [14] = test: Neurotoxicity in albino CF1 mouse assessed as minimal motor impairment at 100 mg/kg, ip after 4 hrs by rotorod test; format: toxicity, organism-based; parameters: dose 100 mg/kg, route intraperitoneal; details: in vivo; in short: as §2
Mus musculus [15] = test: Neurotoxicity in albino CF1 mouse assessed as minimal motor impairment at 100 mg/kg, ip after 1 hr by rotorod test; format: toxicity, organism-based; parameters: dose 100 mg/kg, route intraperitoneal; details: in vivo; in short: as §2
Mus musculus [16] = test: Neurotoxicity in albino CF1 mouse assessed as minimal motor impairment at 100 mg/kg, ip after 0.5 hr by rotorod test; format: toxicity, organism-based; parameters: dose 100 mg/kg, route intraperitoneal; details: in vivo; in short: as §2
Mus musculus [17] = test: Neurotoxicity in albino CF1 mouse assessed as minimal motor impairment at 100 mg/kg, ip after 0.25 hr by rotorod test; format: toxicity, organism-based; parameters: dose 100 mg/kg, route intraperitoneal; details: in vivo; in short: as §2
Mus musculus [18] = test: Anticonvulsant activity in albino CF1 mouse assessed as protection against maximal electroshock-induced seizures at 300 mg/kg, ip after 4 hrs; format: functional, organism-based; parameters: dose 300 mg/kg
In short: (§3)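 Male albino CF No. 1 mice (18–25 g) dosed ip at 30, 100 and 300 mg/kg in saline or 0.5% methylcellulose, tested 15, 30, 60 and 240 min after dosing. Maximal electroshock seizures elicited with 60-cycle alternating current. Scored as animals protected/animals tested, small qualitative groups.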

Mus musculus [19] = test: Anticonvulsant activity in albino CF1 mouse assessed as protection against maximal electroshock-induced seizures at 300 mg/kg, ip after 0.5 hr; format: functional, organism-based; parameters: dose 300 mg/kg; in short: as §3
Mus musculus [20] = test: Anticonvulsant activity in albino CF1 mouse assessed as protection against maximal electroshock-induced seizures at 100 mg/kg, ip after 4 hrs; format: functional, organism-based; parameters: dose 100 mg/kg; in short: as §3
Mus musculus [21] = test: Anticonvulsant activity in albino CF1 mouse assessed as protection against maximal electroshock-induced seizures at 100 mg/kg, ip after 1 hr; format: functional, organism-based; parameters: dose 100 mg/kg; in short: as §3
Mus musculus [22] = test: Anticonvulsant activity in albino CF1 mouse assessed as protection against maximal electroshock-induced seizures at 100 mg/kg, ip after 0.5 hr; format: functional, organism-based; parameters: dose 100 mg/kg; in short: as §3
Mus musculus [23] = test: Anticonvulsant activity in albino CF1 mouse assessed as protection against maximal electroshock-induced seizures at 100 mg/kg, ip after 0.25 hr; format: functional, organism-based; parameters: dose 100 mg/kg; in short: as §3
Mus musculus [24] = test: Anticonvulsant activity in albino CF1 mouse assessed as protection against 6 Hz psychomotor seizure at 100 mg/kg, ip after 4 hrs by minimal clonic seizure test; format: functional, organism-based; parameters: dose 100 mg/kg
In short: (§4)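 Male albino CF No. 1 mice, 18–25 g. Compound dissolved in saline or suspended in 0.5% methylcellulose and given ip beforehand. Corneal stimulation with 0.2 ms monopolar rectangular pulses at 6 Hz for 3 s from a constant-current device. Mice restrained during stimulation, then released and observed for the minimal clonic seizure and automatistic behaviour.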

Mus musculus [25] = test: […] activity in ip dosed albino CF1 mouse assessed as inhibition of phenylbenzoquinone-induced writhing administered after 30 mins prior challenge; format: functional
In short: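 Male Albino Swiss (CD-1) mice, 6-8 per dose. Compound given ip in 0.5% methylcellulose. 30 min later, 0.25 ml of 0.02% phenylbenzoquinone injected. After 5 min, writhes counted over 10 min. % effect = (vehicle mean − drug mean)/vehicle mean × 100. ED50 derived; Student's t-test.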

Mus musculus [26] = test: Anticonvulsant activity in albino CF1 mouse assessed as protection against 6 Hz psychomotor seizure at 100 mg/kg, ip after 2 hrs by minimal clonic seizure test; format: functional, organism-based; parameters: dose 100 mg/kg; in short: as §4
Mus musculus [27] = test: Anticonvulsant activity in albino CF1 mouse assessed as protection against 6 Hz psychomotor seizure at 100 mg/kg, ip after 1 hr by minimal clonic seizure test; format: functional, organism-based; parameters: dose 100 mg/kg; in short: as §4
Mus musculus [28] = test: Anticonvulsant activity in albino CF1 mouse assessed as protection against 6 Hz psychomotor seizure at 100 mg/kg, ip after 0.5 hr by minimal clonic seizure test; format: functional, organism-based; parameters: dose 100 mg/kg; in short: as §4
Mus musculus [29] = test: Anticonvulsant activity in albino CF1 mouse assessed as protection against 6 Hz psychomotor seizure at 100 mg/kg, ip after 0.25 hr by minimal clonic seizure test; format: functional, organism-based; parameters: dose 100 mg/kg; in short: as §4
Mus musculus [30] = test: Neurotoxicity in albino CF1 mouse assessed as minimal motor impairment at 30 mg/kg, ip after 0.5 hr by rotorod test; format: toxicity, organism-based; parameters: dose 30 mg/kg, route intraperitoneal; details: in vivo
In short: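 Male albino CF No. 1 mice, compound ip in saline or 0.5% methylcellulose. Rotarod: 1-inch knurled rod at 6 rpm. Toxicity is failure to stay on the rod for 1 min on three successive attempts. Expressed as toxic/tested.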

Mus musculus [31] = test: Anticonvulsant activity in albino CF1 mouse assessed as protection against maximal electroshock-induced seizures at 30 mg/kg, ip after 0.5 hr; format: functional, organism-based; parameters: dose 30 mg/kg
In short: (§5)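 Male albino CF No. 1 mice, 18–25 g. Compound in saline or 0.5% methylcellulose, ip. Seizures elicited by 60-cycle alternating current maximal electroshock. Result expressed as animals protected/animals tested.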

Mus musculus [32] = test: Anticonvulsant activity in albino CF1 mouse assessed as protection against maximal electroshock-induced seizures at 30 mg/kg, ip after 4 hrs; format: functional, organism-based; parameters: dose 30 mg/kg; in short: as §5

Compound	Activity (Mus musculus [11])	Activity (Mus musculus [12])	Activity (Mus musculus [13])	Activity (Mus musculus [14])	Activity (Mus musculus [16])	Activity (Mus musculus [18])	Activity (Mus musculus [19])	Activity (Mus musculus [20])	Activity (Mus musculus [22])	Activity (Mus musculus [24])	Activity (Mus musculus [26])	Activity (Mus musculus [27])	Activity (Mus musculus [28])	Activity (Mus musculus [29])	also measured
C/C(Nc1ccccc1)=C1\CCOC1=O	inactive	Non-toxic	Toxic	Non-toxic	Non-toxic	inactive	Active	inactive	inactive	–	–	–	–	–	Activity (Rattus norvegicus [1]): Non-toxic; Activity (Rattus norvegicus [2]): Non-toxic; Activity (Rattus norvegicus [3]): Non-toxic; Activity (Rattus norvegicus [4]): Non-toxic; Activity (Rattus norvegicus [5]): Non-toxic; Activity (Rattus norvegicus [6]): inactive; Activity (Rattus norvegicus [7]): inactive; Activity (Rattus norvegicus [8]): inactive; Activity (Rattus norvegicus [9]): inactive; Activity (Rattus norvegicus [10]): inactive; Activity (Mus musculus [15]): Non-toxic; Activity (Mus musculus [17]): Non-toxic; Activity (Mus musculus [21]): inactive; Activity (Mus musculus [23]): Active
NC(=O)c1ccccc1OC1CCOC1=O (racemic)	inactive	Non-toxic	Non-toxic	Non-toxic	Non-toxic	inactive	inactive	inactive	inactive	inactive	inactive	inactive	inactive	inactive	ED50 (Mus musculus [25]): 7.9 mg/kg
Cl.O=C1OCCC1NC1CCCCC1 (racemic)	inactive	Non-toxic	Non-toxic	Non-toxic	Non-toxic	inactive	inactive	inactive	inactive	inactive	Active	inactive	inactive	inactive	Activity (Mus musculus [30]): Toxic; Activity (Mus musculus [31]): inactive; Activity (Mus musculus [32]): inactive
